Assays:
σ1 receptor [1] = biological target: σ1 receptor (Cavia porcellus, UniProt Q60492); assay: Competition binding assay at σ1 receptors with [3H]; parameters: species or system guinea pig
σ2 receptor [2] = biological target: T1, σ2 receptor (Cavia porcellus, UniProt H0V073); assay: Competition binding assay at σ2 receptors with [3H]DTG / 500 nM; parameters: species or system guinea pig
T1 sequence (H0V073 1-176): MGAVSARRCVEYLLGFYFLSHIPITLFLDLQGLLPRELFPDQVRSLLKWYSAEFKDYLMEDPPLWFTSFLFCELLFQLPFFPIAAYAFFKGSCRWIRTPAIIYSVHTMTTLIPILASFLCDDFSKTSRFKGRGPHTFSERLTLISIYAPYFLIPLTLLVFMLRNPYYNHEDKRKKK

[3] = Compound stability in stock buffer for in vitro binding assays; type: physicochemical; details: for Purity by HPLC after 25 days in stock buffer: 10^-3 M in water with 1% EtOH and 0.1% or 2.5% AcOH; for State after 25 days in stock buffer: stock buffer 2.5% AcOH, 1% EtOH in water
Outline: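 Those prepared as HCl or oxalate salts were held instead in 0.1% AcOH with 1% EtOH. After 25 days in stock buffer, purity of each compound was analysed by analytical HPLC.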

σ2 receptor [4] = details: cited from earlier work
σ1 receptor [5] = details: cited from earlier work

σ1 receptor (Cavia porcellus, UniProt Q60492), sequence (Q60492 whole entry): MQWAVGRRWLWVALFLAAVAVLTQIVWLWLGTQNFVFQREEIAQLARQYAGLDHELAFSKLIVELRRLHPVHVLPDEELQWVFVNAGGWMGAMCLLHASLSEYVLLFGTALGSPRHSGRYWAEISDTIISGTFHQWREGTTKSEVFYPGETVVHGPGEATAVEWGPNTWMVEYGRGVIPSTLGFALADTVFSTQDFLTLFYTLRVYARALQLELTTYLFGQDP

## 5-bromo-N-(4-(7,8-dimethoxy-2,3,4,5-tetrahydro-1H-benzo[b]azepin-1-yl)butyl)-2,3-dimethoxybenzamide [Compound 7]
σ1 receptor [1]; 7 (7R-1) vs. 6 (7R-2)
  Poorer σ1 affinity relative to 6: 20%
σ1 receptor [1]; read-out: Ki (nM) σ1, [3H](+)-PTZ, guinea pig brain membranes, mean ± SEM, n = 4
  Ki: 2560 ± 175 nM
σ2 receptor [2]; 7 (7R-1) vs. 6 (7R-2)
  Poorer σ2 affinity relative to 6: ~30 times
σ2 receptor [2]; ratio of Ki values
  Selectivity Ki σ1 / Ki σ2: 0.29
[3]
  Purity by HPLC after 25 days in stock buffer: exceeded 95%

## 5-bromo-N-(4-((3,4-dimethoxyphenethyl)(methyl)amino)butyl)-2,3-dimethoxybenzamide [Compound 9]
[3]
  Purity by HPLC after 25 days in stock buffer: exceeded 95%

## COc1cc2c(cc1OC)CN(CCCCNC(=O)c1cc(Br)cc(OC)c1OC)CC2 [Compound 1]
σ2 receptor [4]; read-out: Ki (nM) σ2
  Ki: 8.2 nM

## COc1ccc(CCNCCCCNC(=O)c2cc(Br)cc(OC)c2OC)cc1OC [Compound 2]
σ2 receptor [4]; relative to 1
  Decrease in σ2 affinity relative to 1: 1700 fold
σ1 receptor [5]
  Change in σ1 affinity relative to 1: no change

## COc1cc2c(cc1OC)CN(CCCCNC(=O)c1cc(Br)cc(OC)c1OC)C2 [Compound 3, 5-bromo-N-(4-(5,6-dimethoxyisoindolin-2-yl)butyl)-2,3-dimethoxybenzamide]
σ1 receptor [1]; relative to 1
  Decrease in σ1 affinity relative to 1: approximately 50%
σ2 receptor [2]; relative to 1
  Improvement of σ2 affinity over that of 1: 70%
[3]
  Purity by HPLC after 25 days in stock buffer: exceeded 95%

## COc1cc2c(cc1OC)CCN(CCCCNC(=O)c1cc(Br)cc(OC)c1OC)CC2 [Compound 4, 5-bromo-N-(4-(7,8-dimethoxy-4,5-dihydro-1H-benzo[d]azepin-3(2H)-yl)butyl)-2,3-dimethoxybenzamide]
σ1 receptor [1]; compared to 6 (7R-2) and 7 (7R-1)
  Poorest σ1 affinity by a factor compared to 6 and 7: 2
[3]
  Purity by HPLC after 25 days in stock buffer: exceeded 95%

## COc1cc2c(cc1OC)N(CCCCNC(=O)c1cc(Br)cc(OC)c1OC)CC2 [Compound 5, 5-bromo-N-(4-(5,6-dimethoxyindolin-1-yl)butyl)-2,3-dimethoxybenzamide]
σ1 receptor [1]; 3 (5R-2) vs. 5 (5R-1)
  Poorer σ1 affinity, 3 vs. 5: 3 times
[3]
  State after 25 days in stock buffer: totally decomposed

## COc1cc2c(cc1OC)CN(CCCCNC(=O)c1cc(Br)cc(OC)c1OC)CCC2 [Compound 6, 5-bromo-N-(4-(7,8-dimethoxy-4,5-dihydro-1H-benzo[c]azepin-2(3H)-yl)butyl)-2,3-dimethoxybenzamide]
[3]
  Purity by HPLC after 25 days in stock buffer: exceeded 95%

## COc1cc2c(cc1OC)N(CCCCNC(=O)c1cc(Br)cc(OC)c1OC)CCC2 [Compound 8, 5-bromo-N-(4-(6,7-dimethoxy-3,4-dihydroquinolin-1(2H)-yl)butyl)-2,3-dimethoxybenzamide]
σ1 receptor [1]; relative to 1 (Mach Lead)
  σ1 affinity decreased by a factor, relative to 1: 5
σ2 receptor [2]; relative to 1 (Mach Lead)
  σ2 affinity relative to 1 (in words): totally ablated
[3]
  State after 25 days in stock buffer: totally decomposed

Reference: paper PMC3064429 (Bioorganic & medicinal chemistry, 2011)
